Results on 5 compounds are retold here after ChEMBL document CHEMBL1126291 (J Med Chem, 1992).

Holding throughout (format): functional
The test system of experiment [1] is Leishmania donovani. Put plainly: Growth inhibition of Leishmania donovani promastigotes by the compound at […]. The settings on record: for inhibition at […]: Leishmania donovani.
Experiment [2] relates to Leishmania donovani. As to the kind of experiment: Growth inhibition of Leishmania donovani promastigotes by the compound at 1.3 uM. The method, boiled down:
(§1)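 Seeded at 0.5 × 10^6 cells per well. Compounds added a few hours later in water. Cells counted by hemacytometer after 3 days, against untreated cultures. Duplicates.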

Experiment [3] relates to Leishmania donovani. Put plainly: Growth inhibition of Leishmania donovani promastigotes by the compound at 14 uM. In short, it runs like this: as §1

The term inhibition denotes the drop in the measured response relative to a control, in per cent. A high value points to a response far below the control. On to `Nc1ncnc2c1ncn2[C@@H]1O[C@H](C[C@H](N)CC[C@H](N)C(=O)O)[C@@H](O)[C@H]1O`, for which the inhibition at […] in experiment [1] worked out at 34%. The compound also yielded an inhibition at 1.3 µM in experiment [2] of 91%.
In turn, `NC(CC[C@H](N)C(=O)O)C[C@H]1OC(N2CCC(=O)NC2=O)[C@H](O)[C@@H]1O` (stereo partly specified) had an inhibition at 14 µM in experiment [3] of 19%.
Compound `NC(CC[C@H](N)C(=O)O)C[C@H]1OC(n2ccc(=O)[nH]c2=O)[C@H](O)[C@@H]1O` (stereo partly specified) registered an inhibition at 14 µM in experiment [3] of 20%.
For the compound `Nc1ncnc2c1ncn2[C@@H]1O[C@H](C[C@@H](N)CC[C@H](N)C(=O)O)[C@@H](O)[C@H]1O` (stereo in doubt; form 1) [SINEFUNGIN], the inhibition at […] in experiment [1] came to 100%.
The term Inhibition denotes the relative decrease from the control value, in per cent. Higher therefore signals a response far below the control. `Nc1ncnc2c1ncn2[C@@H]1O[C@H](C[C@@H](N)CC[C@H](N)C(=O)O)[C@@H](O)[C@H]1O` (stereo in doubt; form 2) [SINEFUNGIN] had an Inhibition in experiment [1] of 88%.
